The record followed here is ChEMBL document CHEMBL2311400, “Synthesis and biological evaluation of 4-(aminomethyl)-1-hydroxypyrazole analogues of muscimol as γ-aminobutyric acid(a) receptor agonists” (J Med Chem, 2013).

The experiment has as its target T1, GABA A receptor alpha-3/beta-2/gamma-2 (Homo sapiens, UniProt P18507+P34903+P47870).
T1 sequence (P47870 whole entry): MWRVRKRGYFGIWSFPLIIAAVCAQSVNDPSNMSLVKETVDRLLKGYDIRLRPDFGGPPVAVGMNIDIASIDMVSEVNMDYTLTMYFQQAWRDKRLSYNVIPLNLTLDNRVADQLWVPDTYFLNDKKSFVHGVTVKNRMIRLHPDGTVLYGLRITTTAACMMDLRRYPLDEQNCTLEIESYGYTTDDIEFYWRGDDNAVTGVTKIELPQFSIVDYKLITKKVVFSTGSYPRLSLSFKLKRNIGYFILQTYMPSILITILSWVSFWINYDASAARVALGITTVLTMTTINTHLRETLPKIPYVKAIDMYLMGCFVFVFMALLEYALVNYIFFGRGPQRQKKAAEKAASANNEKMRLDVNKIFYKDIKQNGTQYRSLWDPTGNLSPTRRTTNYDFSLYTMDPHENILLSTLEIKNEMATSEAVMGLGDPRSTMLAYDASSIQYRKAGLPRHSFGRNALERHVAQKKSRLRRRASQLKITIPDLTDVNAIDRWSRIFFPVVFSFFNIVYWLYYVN
T1 sequence (P18507 whole entry): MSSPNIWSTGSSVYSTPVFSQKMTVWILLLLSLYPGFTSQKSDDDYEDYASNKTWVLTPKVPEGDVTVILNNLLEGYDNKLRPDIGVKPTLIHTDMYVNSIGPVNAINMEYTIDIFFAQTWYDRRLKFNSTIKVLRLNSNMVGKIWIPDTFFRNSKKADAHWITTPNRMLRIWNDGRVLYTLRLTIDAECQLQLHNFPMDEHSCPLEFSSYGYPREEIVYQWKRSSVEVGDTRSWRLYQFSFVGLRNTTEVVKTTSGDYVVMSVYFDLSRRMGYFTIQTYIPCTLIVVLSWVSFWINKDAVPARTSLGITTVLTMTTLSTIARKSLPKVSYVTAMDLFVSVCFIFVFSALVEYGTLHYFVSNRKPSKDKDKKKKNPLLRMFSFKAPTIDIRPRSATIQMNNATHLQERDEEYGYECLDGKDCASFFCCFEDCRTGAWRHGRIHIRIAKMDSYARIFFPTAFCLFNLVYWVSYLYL
T1 sequence (P34903 whole entry): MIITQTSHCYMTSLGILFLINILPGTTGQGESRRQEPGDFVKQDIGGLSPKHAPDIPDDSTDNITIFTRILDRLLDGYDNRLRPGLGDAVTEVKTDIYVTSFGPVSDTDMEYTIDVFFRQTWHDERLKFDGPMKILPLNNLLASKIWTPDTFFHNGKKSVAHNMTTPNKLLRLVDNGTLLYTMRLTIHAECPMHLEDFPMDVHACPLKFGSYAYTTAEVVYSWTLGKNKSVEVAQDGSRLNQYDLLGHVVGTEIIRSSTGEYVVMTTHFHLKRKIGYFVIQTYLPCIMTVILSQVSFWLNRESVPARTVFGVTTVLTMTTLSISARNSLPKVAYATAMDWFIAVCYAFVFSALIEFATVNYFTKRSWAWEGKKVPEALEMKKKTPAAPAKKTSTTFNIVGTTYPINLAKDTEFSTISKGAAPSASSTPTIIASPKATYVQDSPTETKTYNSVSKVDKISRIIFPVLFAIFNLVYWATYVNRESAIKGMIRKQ
Briefly: Agonist activity at human GABAA alpha3beta2gamma2S receptor expressed in TSA201 cells after 1 min by FLIPR assay. Format: cell-based. In a few lines: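 tsA201 cells transfected with 1 μg α (1, 2, 3 or 5), 1 μg β2 and 3 μg γ2S cDNA (Polyfect). Cells replated onto poly-D-lysine plates and assayed 16–24 h later. Loaded with FMP blue dye in Krebs buffer pH 7.4 for 30 min at 37 °C.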

On to `NCc1cnn(O)c1`, for which the EC50 (usually the concentration needed to bring the measured effect to its halfway point) was found to be 5.6 µM.
